HIF activator = HIF pathway transcriptional activation; U2OS HRE-luciferase reporter, luminescence; normalized: DMSO 0%, desferrioxamine 100%; activation, % at 7.5 µM (by protocol); 0.32% of 300,000 active;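 active = mean activation of at least 10% of the iron chelator positive control signal, with at least half of replicates also reaching 10%; inconclusive = mean and replicate majority disagree about reaching 10%; inactive = mean and most replicates under 10%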
Calb FLC = affects C. albicans growth with fluconazole. AID 1979. 0.57% of 300,000 active. growth inhibition, % (test concentration not listed). C. albicans CaCi-2 (fluconazole-resistant clinical isolate) + fluconazole, Alamar Blue growth, 48 h;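 active = growth inhibition above about 58% in most replicates, limit read from the data, passing the limit was not always enough; inconclusive = exactly half the replicates above a set limit; inactive = most replicates below a set limit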;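 note: all wells also contain fluconazole at 8 µg/ml as a sub-toxic cotreatment; 0% = median of DMSO wells and 100% = median of geldanamycin control wells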
T cruzi inh = T. cruzi replication inhibition | T. cruzi beta-gal in NIH3T3, luminescence, 90 h | inhibition, % (concentration not given with the values) | 1.4% of 300,000 active;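 active = mean inhibition across valid replicates above about 55%, limit read from the data; inconclusive = mean below that limit but half or more replicates reach it; inactive = mean below it, under half of replicates reach it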;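 note: signal also drops with host cell toxicity which is not excluded here; 0% = plate median of DMSO wells and 100% = zero luminescence signal; higher percent means less beta-gal luminescence so fewer parasites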
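System: NIH/3T3 fibroblasts plus reporter T. cruzi. Medium: DMEM plus 2% FBS. Probe or stimulus: 5000 reporter trypomastigotes per well. Compound: single 50 nL compound addition per well in DMSO. Incubation: co-culture of at least 90 h after 3 h attachment. Detection: GalScreen β-gal luminescence, detergent lysis, 60 min. Evaluation: parasite load inhibition, %.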
HSF1 inh = HSF1 inhibition. 0.77% of 300,000 active. AID 2098. NIH3T3-HGL HSE-luciferase, MG132-induced, luminescence 8 h; hits give low values. activity change, negative = inhibition, % at 7.5 µM (by protocol);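 active = more than half of replicate wells show activity change below -50%, luminescence cut by over half; inconclusive = some wells, but at most half, below -50%; inactive = no replicate well below -50%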;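 note: luciferase reports HSF-1 transcriptional activity via heat shock element; 0% = median of DMSO wells and -100% = zero luminescence signal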
HSF-1 act = increases HSF-1 driven luciferase reporter signal. NIH3T3-HGL HSF-1 luciferase reporter, MG132, 8 h; 100% = twice DMSO control signal. activation, % at 9 µM. 1.7% of 300,000 active. AID 504408;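 active = mean replicate activation of at least 50% with a set share of replicates each reaching 50%; inconclusive = only one of those two conditions met; inactive = mean below 50% and too few replicates reaching it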;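 note: 0% = median of the neutral control wells and 100% = twice that signal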
* hit, by the source's call; ? = inconclusive; . = not tested or not shown. Sampled rows, rich in hits. Any-hit rate of the full collection: about 4.4%.

SMILES	HIF activator	Calb FLC	T cruzi inh	HSF1 inh	HSF-1 act
C/C(=N\Nc1ncnc2sc(C)c(C)c12)c1ccccn1	96*	-13	38	-23	-26
COc1ccc(/C(N)=N/OC(=O)c2ccco2)cc1	-2	-15	-4	-22	-10
C/C(CC(=O)Nc1ccc(C)c(Cl)c1)=N\NC(=O)Cc1cnc(N)s1	1	-8	-11	27	61*
O=C(NC1CCCCC1)C(c1cccs1)N(C(=O)Cc1c[nH]c2ccccc12)c1ccc(F)cc1 (stereo not given)	0	42	57*	39	51*
COc1ccccc1CC(NC(C)=O)C(=O)NC1CCN(C(=O)c2cccc(Cl)c2)CC1 (stereo not given)	0	-2	-5	-3	-9
Cc1cc(Cl)n2c(nc3cc(F)c(F)cc32)c1C#N	9.5*	-6	79*	110	179*
Cc1ccc2oc(C(=O)NC3CCS(=O)(=O)C3)cc(=O)c2c1 (stereo not given)	-1	0	-5	-4	-7
O=C(CCC1CCCN(Cc2ccc3c(c2)OCCO3)C1)NCc1ccc(F)c(F)c1 (stereo not given)	0	3	62*	10	-4
Cc1c(Cl)cnc(NC(=O)CSc2nncs2)c1Cl	1	112*	-6	3	9
Cc1nc(C)c(-c2csc(Nc3ncccc3C)n2)s1	-5	-7	6	34	61*
Cc1nc(C)c(-c2csc(Nc3ccc(F)cc3)n2)s1	5	2	1	40	65*
COc1cccc(NC(=O)c2cc3cccc(OC)c3o/c2=N\O)c1	2	.	-11	19	59*
COc1cc(C(=O)OCc2cc(=O)oc3c(C)c(C)ccc23)ccc1OC(F)F	0	-5	-8	-4	-5
Cc1ccccc1OCC(=O)Nc1cc(S(=O)(=O)N2CCCCC2)ccc1N1CCN(C)CC1	0	-37	58*	-3	13
CN(C)S(=O)(=O)c1cccc(NC(=S)N/N=C/c2ccc(O)c(O)c2O)c1	3	77*	29	-24	-8
C[n+]1c(/C=C/c2ccc(O)cc2)ccc2ccccc21	2	36	34	6	3
COCCNC(=O)c1cc2c(-c3ccccc3F)nn(C)c2s1	0	8	21	-2	3
O=C(CCl)Nc1ccccc1C(=O)c1ccccc1	-1	18	-18	-95*	-95
CCOc1ccc(S(=O)(=O)N(CC(=O)NC2CCCC2)c2ccc(F)cc2)cc1	0	2	7	3	12
Cc1c(C(=O)Nc2ccc(-c3nnc4n3CCCCC4)cc2)oc2c1ccc1ccccc12	0	4	56*	9	14
Cc1cc(C)cc(N=c2c([N+](=O)[O-])nn(-c3ccc(Cl)cc3)n2O)c1	0	26	59*	4	7
Cc1cc(C)n(CC(=O)N2CCCC(N3CCN(c4ccc(F)cc4)CC3)C2)n1 (stereo not given)	0	-2	0	-5	12
COc1ccc(C(=O)NC2CCCc3c2cnn3-c2cc(F)cc(F)c2)c(OC)c1OC (stereo not given)	0	3	18	-25	-45
CCCOc1ccc(C(=O)CCC(=O)OCC(=O)N2CC(=O)Nc3ccccc32)cc1	0	5	8	17	21
CCOc1cccc(-c2c(C(=O)N/N=C/c3cccnc3)nnn2-c2nonc2N)c1	0	-5	-21	-14	-34
SMILES	HIF activator	Calb FLC	T cruzi inh	HSF1 inh	HSF-1 act
COc1cc(C(C)=O)ccc1OCC(O)CNCC(O)c1ccccc1 (stereo not given)	-16	5	1	-4	-1
Cc1ccc(Cn2c(=O)oc3ccccc32)cc1	0	10	-2	-4	-13
CNc1nc(Cl)c(SC)c(NCc2ccc(F)cc2)n1	0	12	18	6	30
CCCCNC(=O)CCc1c(C)nc2c(c(C)nn2-c2ccccc2)c1C	0	-1	55*	-8	-14
O=C(/C=C/c1cccc([N+](=O)[O-])c1)NC(=S)Nc1ccc(CN2CCOCC2)cc1	0	12	17	84	136*
Cc1ccc(/C=N/N2CCN(c3ccncc3S(=O)(=O)N3CCCCC3)CC2)cc1	0	-11	14	-2	-3
CCOC(=O)c1c(NC(=O)C(C)N2CCN(S(=O)(=O)c3cccs3)CC2)sc2c1CCC(C)C2 (stereo not given)	0	-18	-1	-2	-9
O=C(Nc1cccc(Cl)c1)Nc1csc([N+](=O)[O-])c1	2	-1	64*	35	?
CC(C)(C)c1ccc(/C=C/C(=O)c2ccc(NC3=NCCCS3)cc2)cc1	0	.	58*	10	19
